A selection: hits, their analogues and other compounds. The true share with any hit is near 3%.
T cruzi repl: blocks replication of Trypanosoma cruzi; T. cruzi beta-gal in NIH3T3, luminescence, 90 h; inhibition, % (test concentration not listed); 300,000 tested, 1.4% active;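 active = mean inhibition across valid replicates above about 55%, limit read from the data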;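 note: signal also drops with host cell toxicity which is not excluded here; 0% = plate median of DMSO wells and 100% = zero luminescence signal; higher percent means less beta-gal luminescence so fewer parasites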
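System: mouse NIH/3T3 fibroblasts infected with β-gal-expressing T. cruzi Tulahuen C4 / Input: NIH/3T3 cells, 5,000 per well / Buffer or medium: Low-serum DMEM with 2% FBS / Probe or stimulus: 5000 reporter trypomastigotes per well / Schedule: ≥90 h infection period, 3 h prior cell attachment / Measured by: GalScreen luminescence, 60 min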
Glyco luc inh: N-linked glycosylation inhibition; D54 ERlucT glycosylation luciferase reporter, 24 h; percent of 100 nM tunicamycin response; reporter increase, % at 12.5 µM; 360,000 tested, 0.23% active;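 active = mean luciferase reporter signal, scaled so untreated is 0 and the glycosylation-blocking control 100, at or above a set limit in every replicate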;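 note: luciferase carries N-glycosylation sites so blocking glycosylation raises the light; 0% = median of neutral control wells and 100% = median of 100 nM tunicamycin wells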
CaV13 FRET inh: Disruptors of the CACNA1D IQ motif to Ca2+-dependent inactivation inhibitor domain association, primary screening, Förster resonance energy transfer in intact living … | inhibition, % at 12.3 µM | 340,000 tested, 0.098% active | HEK cells, CFP/YFP FRET ICDI-IQ, plate reader, 10 min; percent FRET-ratio fall versus neutral wells | AID 743397;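 active = mean replicate inhibition of at least 30% and at least 1% of replicates passing that level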;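 note: 0% = median of the neutral control wells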
PfHsp90 yeast 2: reduces growth (ATP signal) of yeast expressing P. falciparum Hsp90; inhibition, % at 9.4 µM; 310,000 tested, 0.32% active; S. cerevisiae expressing PfHsp90, BacTiter-Glo ATP, 48 h; yeast lacking PDR1 and PDR3 efflux regulators; AID 504621;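 active = every replicate shows inhibition above about 80%, whatever the replicate mean, limit read from the data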;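 note: 0% = DMSO neutral controls and 100% = 20 µM radicicol positive controls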
HSF-1 act: increases HSF-1 driven luciferase reporter signal; NIH3T3-HGL HSF-1 luciferase reporter, MG132, 8 h; 100% = twice DMSO control signal; activation, % at 9 µM; 300,000 tested, 1.7% active; AID 504408;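 active = mean replicate activation of at least 50% with a set share of replicates each reaching 50%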;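 note: 0% = median of the neutral control wells and 100% = twice that signal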
PvdQ acylase: blocks Pseudomonas aeruginosa PvdQ acylase activity; purified PvdQ acylase, fluorescence plate reader; AID 488965; 340,000 tested, 0.063% active; inhibition, % at 10 µM; in the data active = inhibition above about 30%, passing the limit was not always enough;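 note: 0% = vehicle neutral wells and 100% = reference inhibitor wells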
Numbers without * were called inactive.

How did C[C@@H]1CN([C@@H](C)CO)C(=O)CCCn2cc(nn2)CO[C@H]1CN(C)C(=O)NC1CCCCC1 do in these assays?
CaV13 FRET inh: -4.8

What do the screens show for `Cc1ccc2nc3c(cc(S(=O)(=O)c4ccccc4)c(=N)n3Cc3ccco3)c(=O)n2c1`?
T cruzi repl: 63.4*; Glyco luc inh: -1.7; CaV13 FRET inh: active; PfHsp90 yeast 2: -9.5; HSF-1 act: 32.9; PvdQ acylase: 6.6

How did O=C(Nc1ccccc1Cl)c1ccccc1Cl do in these assays?
T cruzi repl: 9.2; Glyco luc inh: -0.5; CaV13 FRET inh: -8.0; PfHsp90 yeast 2: -14.4; HSF-1 act: 6.0; PvdQ acylase: 2.6

What do the screens show for `CC(C)(C)n1nnnc1C(c1cccc(C#N)c1)N1CCCc2ccccc21` (stereo not given)?
T cruzi repl: 26.8; Glyco luc inh: -3.0; CaV13 FRET inh: -10.1; PfHsp90 yeast 2: 4.2; HSF-1 act: -4.3; PvdQ acylase: 8.6

What do the screens show for `CCCc1nc2ccc(NC(C)=O)cc2c(=O)n1Cc1ccc(Cl)cc1`?
T cruzi repl: 38.5; Glyco luc inh: -2.3; CaV13 FRET inh: -4.6; PfHsp90 yeast 2: -22.5; HSF-1 act: 60.3*; PvdQ acylase: 2.2

How did CC(NCc1ccccc1O)C12CC3CC(CC(C3)C1)C2 (stereo not given) do in these assays?
T cruzi repl: 15.7; Glyco luc inh: -1.9; CaV13 FRET inh: -4.2; PfHsp90 yeast 2: -7.3; HSF-1 act: 12.2; PvdQ acylase: -4.0

What do the screens show for `CC(=O)c1cc2c(cc1C)CCCC2(C)C`?
Glyco luc inh: -1.0; CaV13 FRET inh: -5.0

What do the screens show for `O=C(COc1ccccc1)N/N=C/c1ccc([N+](=O)[O-])o1`?
T cruzi repl: 82.6*; Glyco luc inh: 7.1; CaV13 FRET inh: -5.8; PfHsp90 yeast 2: -13.9; HSF-1 act: 6.0; PvdQ acylase: -14.9

How did COc1ccccc1NC(=O)Cn1nnc(C(=O)NCc2cccs2)c1N do in these assays?
T cruzi repl: -9.3; Glyco luc inh: 28.5*; CaV13 FRET inh: -15.0; PfHsp90 yeast 2: 4.9; HSF-1 act: -30.4; PvdQ acylase: -14.6

What do the screens show for `COc1cc(C2CC(=O)c3cnc(N4CCN(Cc5ccccc5)CC4)nc3C2)cc(OC)c1OC` (stereo not given)?
T cruzi repl: -0.4; Glyco luc inh: 4.0; CaV13 FRET inh: -3.9; PfHsp90 yeast 2: -12.8; HSF-1 act: -6.8; PvdQ acylase: 8.6

What do the screens show for `Cc1ccc(-n2nc(C)c3c(C)c(CCC(=O)NCC4CCCO4)c(=O)n(C)c32)cc1` (stereo not given)?
T cruzi repl: 63.4*; Glyco luc inh: -7.7; CaV13 FRET inh: -6.9; PfHsp90 yeast 2: -25.2; HSF-1 act: 13.8; PvdQ acylase: -9.5

What do the screens show for `COc1ccc2c(c1)-c1nc(/N=C/c3c(O)ccc4ccccc34)sc1CC2`?
T cruzi repl: -2.2; Glyco luc inh: 5.1; CaV13 FRET inh: -15.1; PfHsp90 yeast 2: 10.9; HSF-1 act: 63.4*; PvdQ acylase: -13.7

Results for N#Cc1cnn(-c2nc(SCc3ccccc3)nc3sc4c(c23)CCCC4)c1N ?
T cruzi repl: 59.6*; Glyco luc inh: -3.2; CaV13 FRET inh: -3.7; PfHsp90 yeast 2: -7.1; HSF-1 act: 8.9; PvdQ acylase: -4.0

Results for O=C(CC[C@H]1O[C@@H](n2cnc3c(NC(=O)c4ccccc4)ncnc32)[C@H](O)[C@@H]1O)N[C@@H](CO)c1ccccc1 ?
Glyco luc inh: -1.8; CaV13 FRET inh: -6.4

Results for COC(=O)c1c(C)[nH]c(C(=O)CSc2ccc(Cl)cc2)c1C ?
T cruzi repl: 22.4; Glyco luc inh: 2.7; HSF-1 act: 91.1*; PvdQ acylase: -14.3

Results for COc1ccc2[nH]c(C(=O)Nc3cccc(C)n3)cc2c1 ?
T cruzi repl: 1.9; Glyco luc inh: -12.0; CaV13 FRET inh: -12.1; HSF-1 act: 60.6*

What do the screens show for `CCCCCCCOc1ccc(OC(=O)c2cccnc2)cc1`?
T cruzi repl: 56.8*; Glyco luc inh: -2.4; PfHsp90 yeast 2: 1.5; HSF-1 act: 14.9; PvdQ acylase: 1.6

What do the screens show for `CCOC(=O)c1cn2nc(-c3ccc(OC)cc3)cc2nc1C1CCN(C(=O)OC(C)(C)C)CC1`?
T cruzi repl: 59.2*; CaV13 FRET inh: -3.4; PfHsp90 yeast 2: 57.2; HSF-1 act: 21.4; PvdQ acylase: -8.6

Source: PubChem BioAssay
